Assay outcomes (PubChem BioAssay)
An excerpt weighted towards active compounds, which were near 1.6% of everything screened.
Arrestin-AP2 inh = human beta-arrestin and AP2 interaction inhibition; inhibition, % at 10 µM; AID 504490; hit rate 0.31% among 340,000; FITC-arrestin peptide / GST-AP2 beads, flow cytometry; AP2 beta2 appendage carries R879A mutation;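 active = inhibition above a set limit, near 3 SD of compounds lacking own fluorescence, cut at about 54% in these data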;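 also: plate controls were DMSO wells for no effect and 5 µM unlabelled arrestin peptide for full effect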
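Test system: GST-tagged AP2 beta2-adaptin appendage (R879A) on 4 µm glutathione beads; also added: fluorescein-tagged arrestin peptide at 50 nM final; timing: 12 min plus 1 h, RT; signal: flow cytometry, FL1 (488/535 nm); read-out: percent drop in bead-associated FITC signal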
TbMetRS inhib = blocks T. brucei methionyl-tRNA synthetase activity. inhibition, % at 11.9 µM. purified T. brucei MetRS, ATP depletion, Kinase-Glo luminescence. hit rate 0.4% among 360,000. AID 624268;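 active = inhibition above a per-plate cutoff of the control wells' mean inhibition plus 3 SD, cut at about 5.5% in these data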;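 also: 0% = DMSO wells median and 100% = median of wells with control inhibitor compound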
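Test system: purified T. brucei MetRS enzyme. Also added: ATP, methionine and E. coli bulk tRNA substrates. Compound: 11.9 µM single point. Schedule: 15 min enzyme-compound preincubation, 2 h reaction, 10 min detection, 25 °C. Signal: luciferase luminescence of residual ATP, Kinase-Glo. Evaluation: percent inhibition versus plate control medians. Controls: DMSO wells, low control.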
SKN-1 inh = inhibitors of C. elegans SKN-1. C. elegans VP596 Pgst-4::GFP/RFP ratio, acrylamide-induced, 24 h. inhibition, % at 21.8 µM. hit rate 0.49% among 360,000. AID 624304;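 active = interference check ratio from 0.5 to 1.5 plus GFP to RFP signal ratio inhibition reaching or exceeding a fixed threshold, cut at about 30% in these data, passing the limit was not always enough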
Rin1-Abl PPI inh = inhibitors of human Rin1-Abl protein interaction | P00519+Q13671 | TR-FRET Rin1/Abl binding, biochemical | inhibition, % at 7.35 µM | hit rate 0.4% among 360,000 | AID 588664; in the data active = inhibition above about 5%, passing the limit was not always enough
MT1-MMP act inh = inhibitors of human MT1-MMP activation; P50281; HT1080 RFP-PRO-GFP cells, GFP/RFP ratio fluorescence, overnight; percent of plate control window, DMSO zero; GFP/RFP ratio change, % at 20 µM; hit rate 0.061% among 360,000; AID 651647;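 active = GFP/RFP ratio change of at least 30% with cell ATP level not reduced by more than half and red fluorescence within 50% of control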
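Test system: HT1080 cells expressing an RFP-PRO-GFP fluorescent reporter construct / Compound dosing: single-point 20 µM compound, 1% DMSO / Schedule: cells overnight before dosing, compound overnight, 37 °C, 5% CO2 / Evaluation: GFP/RFP fluorescence ratio / Control set: DMSO and RFP-L50D-GFP cell wells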
Arr AP2 CP1 = blocks beta-arrestin peptide binding to human AP2; hit rate 2% among 1,300; GST-AP2 beads, FITC arrestin peptide binding, flow cytometry; GST-fused beta2-adaptin appendage, R879A mutant; shares compounds with Arrestin-AP2 inh; inhibition, % at 10 µM;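 active = inhibition above a set limit, roughly 3 SD of non-fluorescent compound noise, cut at about 38% in these data; inactive = inhibition at or below that limit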;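 also: loss of bead fluorescence from 50 nM FITC arrestin peptide bound to appendage; 0% = negative control wells and 100% = excess unlabelled arrestin peptide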
GST GSH counter = disrupts GST binding to glutathione beads, arrestin-AP2 artifact. hit rate 2% among 1,300. shares compounds with Arrestin-AP2 inh. inhibition, % at 10 µM. GST-fluorescein binding to GSH beads, fluorescence, counter-screen;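 active = inhibition above 50%, about 3 SD of the inhibition seen with non-fluorescent compounds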;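 also: fluorescein maleimide labelled GST captured on 4 micron glutathione beads; higher means more loss of bead fluorescence from quenching or blocked binding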
Numbers without * were called inactive; . = no result shown.

SMILES | Arrestin-AP2 inh | TbMetRS inhib | SKN-1 inh | Rin1-Abl PPI inh | MT1-MMP act inh | others
Cc1ccccc1CN1CCC(N2CCC(C(=O)NCC3CCCO3)CC2)CC1 (stereo not given) | 64.5* | -0.6 | -10.1 | -0.1 | 2.5 | Arr AP2 CP1=-2.5;GST GSH counter=-5.3
Cc1ccc(SCc2nc3ccccc3[nH]2)cc1 | . | 4.0 | 4.2 | -1.4 | -4.5
CCn1c(CC(=O)Nc2ccc(OC)cc2)nnc1SCC(=O)N1CCOCC1 | 65.9* | -0.3 | -2.9 | 2.2 | 0.3 | Arr AP2 CP1=5.8;GST GSH counter=-7.6
NC(N)=NCCCS(=O)(=O)Nc1ccc(Nc2c3ccccc3nc3cc([N+](=O)[O-])ccc23)cc1 | -21.4 | -0.2 | 19.6 | -0.6 | -5.6
O=C(c1ccc(CSc2ccc(Cl)cc2)o1)N1CCOCC1 | . | -0.8 | 7.8 | 5.2 | 3.2
O=c1/c(=C/c2ccc(O)cc2)sc2n1CCCN=2 | -16.4 | -0.2 | 6.6 | -2.5 | -5.2
C/C(=C1/SC(N2CCCC2)=NC1=O)c1ccc(Br)cc1 | 78.9* | -0.1 | 0.0 | -0.2 | -2.4 | Arr AP2 CP1=-11.8;GST GSH counter=-5.8
CC(C)C[C@H]1CNC(=O)C(=O)N1C[C@@H]1CCCN1C[C@H](CC(C)C)N1C[C@H](Cc2ccccc2)N(CCc2ccccc2)C(=O)C1=O | . | -1.8 | -8.1 | . | -5.1
C=CCN=c1scc(-c2ccccc2)n1/N=C/c1ccccn1 | -0.2 | -0.3 | 6.9 | -2.3 | 2.0
COCCCNc1ccn2nc(-c3ccc(Cl)cc3)cc2n1 | . | -0.4 | 13.8 | -4.0 | -1.7
Cc1cccc(C)c1NC(=O)C(c1cccc2ccccc12)n1c(=O)c(-c2cc3ccccc3[nH]2)nc2ccccc21 (stereo not given) | . | -0.1 | 2.6 | . | -0.5
Cc1ccc(NC(=O)c2cc(S(=O)(=O)N3CCCCC3)c[nH]2)cc1Cl | . | 0.1 | -27.0 | 0.8 | 2.2
CCOC(=O)c1sc2ncn(CC(=O)Nc3cc(C)on3)c(=O)c2c1C | 63.1* | -0.2 | -26.7 | 3.5 | -5.5 | Arr AP2 CP1=12.5;GST GSH counter=-2.3
Cc1ccccc1-c1nnc(SC(C)C(=O)NC2CCCC2)o1 (stereo not given) | -5.7 | -0.3 | -7.1 | -1.0 | -0.6
CC(C)Cn1cc(-c2cccc3nccn23)cn1 | . | -0.2 | 7.0 | 0.9 | -3.9
O=C(Nc1c(Cl)cccc1Cl)c1cc(-c2ccco2)on1 | 5.9 | -0.3 | -8.4 | 1.5 | -1.6
C[C@@H]1CN([C@H](C)CO)C(=O)CCCn2nncc2CO[C@H]1CN(C)S(=O)(=O)c1ccc(C#N)cc1 | . | 0.3 | 11.0 | -3.9 | 2.0
CC(NNC(=S)N1CCCCCC1)c1ccc2ccccc2n1 (stereo not given) | . | -1.3 | 10.5 | 1.9 | 0.9
COc1ccccc1N1CCN(C(=O)CC(NC(=O)c2ccccc2Cl)c2ccccc2)CC1 (stereo not given) | -9.1 | -0.2 | 3.3 | 1.2 | 5.1
CCC1CCCCN1CCCNC(=O)C1CCC(=O)N1Cc1ccc(C)cc1 (stereo not given) | -3.8 | -0.2 | -4.6 | -1.1 | 1.5 | Arr AP2 CP1=-4.9;GST GSH counter=0.5
CCNC(=O)/C(C#N)=C/c1c(N2CCN(Cc3ccc4c(c3)OCO4)CC2)nc2c(C)cccn2c1=O | 57.2* | 0.4 | 0.5 | -4.0 | -1.7 | Arr AP2 CP1=3.6;GST GSH counter=-7.0
CC(C)C[C@@H](CN1CCC[C@H]1CN1C(=O)C(=O)NC[C@@H]1Cc1ccccc1)N1C[C@H](Cc2ccccc2)N(CC2CCCCCC2)C(=O)C1=O | . | -0.1 | 2.3 | . | -10.3
COc1cc(OC)c(NC(=O)CC(C)=O)cc1Cl | 4.5 | -0.1 | 4.2 | 1.7 | 0.8 | Arr AP2 CP1=-5.8;GST GSH counter=-0.9
Cc1c(C(=O)NCCN2CCCC(O)C2)oc2c(F)cccc12 (stereo not given) | 57.5* | -1.1 | -3.8 | 2.1 | 1.8 | Arr AP2 CP1=-10.5;GST GSH counter=-3.1
COCCN1C(=O)CN(S(C)(=O)=O)CC1(C)C(=O)NCc1ccccc1 (stereo not given) | . | -0.3 | 10.6 | . | 1.0
